The values that follow come from ChEMBL document CHEMBL1250448, “Inhibitor hijacking of Akt activation” (Nat Chem Biol, 2009).

Assay [1] concerns the target Receptor tyrosine-protein kinase erbB-4 (Homo sapiens) (UniProt Q15303). Briefly: Inhibition of ERBB4 at 1 uM in presence of 10 uM ATP by Select Screen kinase assay relative to untreated control. The method in brief:
(§1)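 Single-point screen at 1 μM against a panel of 220 purified kinases, run by Invitrogen staff as a SelectScreen profiling service. Read-out is percent inhibition of kinase activity.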

Assay [2] addresses Dual specificity mitogen-activated protein kinase kinase 1 (Homo sapiens) (UniProt Q02750). The experiment in a line: Inhibition of MAP2K1 at 1 uM in presence of 100 uM ATP by Select Screen kinase assay relative to untreated control. The method in brief:
(§2)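 Single-concentration profiling at 1 μM against a panel of 220 purified kinases, run as an outsourced SelectScreen kinase profiling service. Activity is expressed as percent inhibition.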

Assay [3] concerns the target Tyrosine-protein kinase Srms (Homo sapiens) (UniProt Q9H3Y6). Briefly: Inhibition of SRMS at 1 uM in presence of 10 uM ATP by Select Screen kinase assay relative to untreated control. The procedure, abridged:
(§3)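 Commercial SelectScreen profiling panel of 220 purified kinases. Each kinase was tested at a single inhibitor concentration of 1 μM, and activity was expressed as percent inhibition.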

The target in assay [4] is RAC-alpha serine/threonine-protein kinase (Homo sapiens, UniProt P31749). Briefly: Inhibition of AKT1 at 1 uM in presence of 10 uM ATP by Select Screen kinase assay relative to untreated control. The method in brief: as §1
Sequence of RAC-alpha serine/threonine-protein kinase (P31749 whole entry): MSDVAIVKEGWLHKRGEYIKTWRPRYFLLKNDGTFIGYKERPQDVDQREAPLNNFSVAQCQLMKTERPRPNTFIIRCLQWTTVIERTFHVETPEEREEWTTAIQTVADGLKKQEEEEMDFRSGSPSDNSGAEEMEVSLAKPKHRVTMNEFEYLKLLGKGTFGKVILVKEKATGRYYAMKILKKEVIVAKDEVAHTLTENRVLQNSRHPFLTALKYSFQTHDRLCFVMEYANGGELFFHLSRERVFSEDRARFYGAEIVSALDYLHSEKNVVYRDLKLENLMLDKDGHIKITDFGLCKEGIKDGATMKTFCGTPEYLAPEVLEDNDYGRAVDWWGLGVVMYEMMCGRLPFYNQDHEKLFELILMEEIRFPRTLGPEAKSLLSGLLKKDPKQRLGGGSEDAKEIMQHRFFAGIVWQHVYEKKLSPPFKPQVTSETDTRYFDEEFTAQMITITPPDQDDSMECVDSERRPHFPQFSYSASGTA
The target in assay [5] is Serine/threonine-protein kinase PAK 5 (Homo sapiens) (UniProt Q9P286). Briefly: Inhibition of PAK7 at 1 uM in presence of 10 uM ATP by Select Screen kinase assay relative to untreated control. The method in brief: as §3
Assay [6] has as its target Tyrosine-protein kinase Fes/Fps (Homo sapiens) (UniProt P07332). The experiment in a line: Inhibition of FES at 1 uM in presence of 10 uM ATP by Select Screen kinase assay relative to untreated control. The procedure, abridged: as §1
Assay [7] deals with Phosphorylase b kinase gamma catalytic chain, skeletal muscle/heart isoform (Homo sapiens) (UniProt Q16816). The experiment in a line: Inhibition of PHKG1 at 1 uM in presence of 100 uM ATP by Select Screen kinase assay relative to untreated control. The method in brief: as §3
Assay [8] deals with Casein kinase I isoform gamma-3 (Homo sapiens) (UniProt Q9Y6M4). Briefly: Inhibition of CSNK1G3 at 1 uM in presence of 10 uM ATP by Select Screen kinase assay relative to untreated control. The method in brief: as §1
Sequence of Casein kinase I isoform gamma-3 (Homo sapiens) (Q9Y6M4 whole entry, looked up, canonical isoform): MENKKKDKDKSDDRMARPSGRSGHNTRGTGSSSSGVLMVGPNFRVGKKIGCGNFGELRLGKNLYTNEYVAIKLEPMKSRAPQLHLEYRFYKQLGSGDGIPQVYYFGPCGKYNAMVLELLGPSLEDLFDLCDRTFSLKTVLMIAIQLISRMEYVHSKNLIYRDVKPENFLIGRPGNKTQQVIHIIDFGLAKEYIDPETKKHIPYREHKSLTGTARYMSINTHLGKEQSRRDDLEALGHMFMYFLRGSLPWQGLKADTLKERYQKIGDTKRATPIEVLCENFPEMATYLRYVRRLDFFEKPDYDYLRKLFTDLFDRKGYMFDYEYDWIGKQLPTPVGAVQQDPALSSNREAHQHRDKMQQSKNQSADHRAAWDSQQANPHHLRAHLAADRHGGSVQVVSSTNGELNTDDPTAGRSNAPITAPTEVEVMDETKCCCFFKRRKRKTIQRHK
In assay [9] the target is Leukocyte tyrosine kinase receptor (Homo sapiens) (UniProt P29376). The experiment in a line: Inhibition of LTK at 1 uM in presence of 10 uM ATP by Select Screen kinase assay relative to untreated control. The method in brief: as §2
Assay [10] deals with Insulin-like growth factor 1 receptor (Homo sapiens) (UniProt P08069). Briefly: Inhibition of IGF1R at 1 uM in presence of 10 uM ATP by Select Screen kinase assay relative to untreated control. The procedure, abridged:
as §2

Assay [11] relates to Hepatocyte growth factor receptor (Homo sapiens), P08581 [M1250T]. Briefly: Inhibition of MET M1250T mutant at 1 uM in presence of 10 uM ATP by Select Screen kinase assay relative to untreated control. The method in brief: as §2
The target of assay [12] is T1, Interleukin-1 receptor-associated kinase 4 (Homo sapiens) (UniProt Q9NWZ3).
T1 sequence (whole entry): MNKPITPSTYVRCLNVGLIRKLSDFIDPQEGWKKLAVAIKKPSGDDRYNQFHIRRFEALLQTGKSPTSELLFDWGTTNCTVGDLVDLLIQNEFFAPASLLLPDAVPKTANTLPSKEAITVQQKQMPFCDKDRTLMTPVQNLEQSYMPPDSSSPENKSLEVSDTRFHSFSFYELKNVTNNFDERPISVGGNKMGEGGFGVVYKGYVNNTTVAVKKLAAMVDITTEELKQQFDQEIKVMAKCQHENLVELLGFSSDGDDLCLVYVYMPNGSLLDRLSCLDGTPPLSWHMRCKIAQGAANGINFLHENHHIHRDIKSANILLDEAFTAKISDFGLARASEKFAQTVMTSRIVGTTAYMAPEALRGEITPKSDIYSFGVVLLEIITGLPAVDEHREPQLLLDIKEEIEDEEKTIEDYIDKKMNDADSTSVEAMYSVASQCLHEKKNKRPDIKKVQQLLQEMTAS
The experiment in a line: Inhibition of IRAK4 at 1 uM in presence of 10 uM ATP by Select Screen kinase assay relative to untreated control. The procedure, abridged: as §2

For assay [13], the target named is Macrophage colony-stimulating factor 1 receptor (Homo sapiens) (UniProt P07333). The experiment in a line: Inhibition of CSF1R at 1 uM in presence of 10 uM ATP by Select Screen kinase assay relative to untreated control. The procedure, abridged:
as §1

The target in assay [14] is PAS domain-containing serine/threonine-protein kinase (Homo sapiens) (UniProt Q96RG2). The experiment in a line: Inhibition of PASK at 1 uM in presence of 10 uM ATP by Select Screen kinase assay relative to untreated control. The method in brief: as §3
Sequence of PAS domain-containing serine/threonine-protein kinase (Homo sapiens) (Q96RG2 whole entry, the tested form may be a part): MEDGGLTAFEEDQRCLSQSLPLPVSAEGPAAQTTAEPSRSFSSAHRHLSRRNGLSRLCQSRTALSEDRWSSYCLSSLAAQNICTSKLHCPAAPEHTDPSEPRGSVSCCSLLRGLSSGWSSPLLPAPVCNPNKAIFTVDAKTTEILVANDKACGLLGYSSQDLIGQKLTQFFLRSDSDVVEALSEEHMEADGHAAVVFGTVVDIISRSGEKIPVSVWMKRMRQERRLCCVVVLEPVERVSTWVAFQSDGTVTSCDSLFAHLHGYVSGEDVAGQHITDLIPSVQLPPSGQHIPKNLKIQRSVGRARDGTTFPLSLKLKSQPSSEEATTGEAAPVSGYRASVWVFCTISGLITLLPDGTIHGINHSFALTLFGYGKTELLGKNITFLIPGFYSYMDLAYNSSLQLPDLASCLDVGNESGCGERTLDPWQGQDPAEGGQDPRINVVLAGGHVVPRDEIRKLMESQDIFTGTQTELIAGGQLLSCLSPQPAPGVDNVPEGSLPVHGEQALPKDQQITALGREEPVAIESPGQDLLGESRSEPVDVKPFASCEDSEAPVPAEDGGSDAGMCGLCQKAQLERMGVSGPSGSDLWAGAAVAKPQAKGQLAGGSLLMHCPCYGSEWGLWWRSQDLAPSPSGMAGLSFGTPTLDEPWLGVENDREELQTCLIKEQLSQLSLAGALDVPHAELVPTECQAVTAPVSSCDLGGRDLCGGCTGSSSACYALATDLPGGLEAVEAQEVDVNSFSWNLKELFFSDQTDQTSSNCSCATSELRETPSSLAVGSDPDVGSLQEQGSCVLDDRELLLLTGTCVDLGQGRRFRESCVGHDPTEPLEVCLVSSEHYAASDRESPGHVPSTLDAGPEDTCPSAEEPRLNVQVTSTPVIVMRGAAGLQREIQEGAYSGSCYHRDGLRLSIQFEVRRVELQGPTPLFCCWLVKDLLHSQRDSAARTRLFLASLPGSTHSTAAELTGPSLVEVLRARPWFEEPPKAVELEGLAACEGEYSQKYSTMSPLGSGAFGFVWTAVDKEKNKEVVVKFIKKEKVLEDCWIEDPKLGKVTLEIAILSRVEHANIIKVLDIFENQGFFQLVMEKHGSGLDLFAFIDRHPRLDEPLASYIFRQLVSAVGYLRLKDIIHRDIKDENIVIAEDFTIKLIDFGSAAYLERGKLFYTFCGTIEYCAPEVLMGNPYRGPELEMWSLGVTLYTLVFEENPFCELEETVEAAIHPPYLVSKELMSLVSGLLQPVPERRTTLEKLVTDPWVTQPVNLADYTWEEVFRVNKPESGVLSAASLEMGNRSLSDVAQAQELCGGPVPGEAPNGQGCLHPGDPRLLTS
For assay [15], the target named is Ephrin type-A receptor 4 (Homo sapiens) (UniProt P54764). Briefly: Inhibition of EPHA4 at 1 uM in presence of 100 uM ATP by Select Screen kinase assay relative to untreated control. The procedure, abridged:
as §1

Assay [16] has as its target Mitogen-activated protein kinase 1 (Homo sapiens) (UniProt P28482). Briefly: Inhibition of MAPK1 at 1 uM in presence of 10 uM ATP by Select Screen kinase assay relative to untreated control. The method in brief: as §2
The target of assay [17] is BDNF/NT-3 growth factors receptor (Homo sapiens) (UniProt Q16620). Briefly: Inhibition of NTRK2 at 1 uM in presence of 10 uM ATP by Select Screen kinase assay relative to untreated control. The procedure, abridged:
as §3

Assay [18] concerns the target Tyrosine-protein kinase Fgr (Homo sapiens) (UniProt P09769). Briefly: Inhibition of FGR at 1 uM in presence of 10 uM ATP by Select Screen kinase assay relative to untreated control. The method in brief: as §2
The target in assay [19] is T2, Protein kinase C iota type (Homo sapiens) (UniProt P41743).
T2 sequence (whole entry): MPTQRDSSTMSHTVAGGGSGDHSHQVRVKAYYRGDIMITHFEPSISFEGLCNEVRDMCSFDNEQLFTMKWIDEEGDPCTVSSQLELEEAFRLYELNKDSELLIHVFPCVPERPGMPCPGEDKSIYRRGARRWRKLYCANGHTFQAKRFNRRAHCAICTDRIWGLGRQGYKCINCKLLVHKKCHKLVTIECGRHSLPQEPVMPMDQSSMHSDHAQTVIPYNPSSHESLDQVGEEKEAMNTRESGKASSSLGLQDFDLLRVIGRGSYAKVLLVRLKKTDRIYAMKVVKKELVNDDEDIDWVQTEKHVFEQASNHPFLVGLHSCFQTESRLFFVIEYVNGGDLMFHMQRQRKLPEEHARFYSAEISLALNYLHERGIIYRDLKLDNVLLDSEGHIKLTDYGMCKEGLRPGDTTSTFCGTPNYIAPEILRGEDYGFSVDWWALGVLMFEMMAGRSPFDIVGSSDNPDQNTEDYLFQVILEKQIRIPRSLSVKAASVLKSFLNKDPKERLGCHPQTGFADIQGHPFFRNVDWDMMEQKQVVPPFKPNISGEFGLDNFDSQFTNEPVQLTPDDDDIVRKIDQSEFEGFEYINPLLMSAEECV
Briefly: Inhibition of PRKCI at 1 uM in presence of 10 uM ATP by Select Screen kinase assay relative to untreated control. The method in brief:
as §3

Sequence of Tyrosine-protein kinase Fes/Fps (Homo sapiens) (P07332 whole entry, canonical isoform): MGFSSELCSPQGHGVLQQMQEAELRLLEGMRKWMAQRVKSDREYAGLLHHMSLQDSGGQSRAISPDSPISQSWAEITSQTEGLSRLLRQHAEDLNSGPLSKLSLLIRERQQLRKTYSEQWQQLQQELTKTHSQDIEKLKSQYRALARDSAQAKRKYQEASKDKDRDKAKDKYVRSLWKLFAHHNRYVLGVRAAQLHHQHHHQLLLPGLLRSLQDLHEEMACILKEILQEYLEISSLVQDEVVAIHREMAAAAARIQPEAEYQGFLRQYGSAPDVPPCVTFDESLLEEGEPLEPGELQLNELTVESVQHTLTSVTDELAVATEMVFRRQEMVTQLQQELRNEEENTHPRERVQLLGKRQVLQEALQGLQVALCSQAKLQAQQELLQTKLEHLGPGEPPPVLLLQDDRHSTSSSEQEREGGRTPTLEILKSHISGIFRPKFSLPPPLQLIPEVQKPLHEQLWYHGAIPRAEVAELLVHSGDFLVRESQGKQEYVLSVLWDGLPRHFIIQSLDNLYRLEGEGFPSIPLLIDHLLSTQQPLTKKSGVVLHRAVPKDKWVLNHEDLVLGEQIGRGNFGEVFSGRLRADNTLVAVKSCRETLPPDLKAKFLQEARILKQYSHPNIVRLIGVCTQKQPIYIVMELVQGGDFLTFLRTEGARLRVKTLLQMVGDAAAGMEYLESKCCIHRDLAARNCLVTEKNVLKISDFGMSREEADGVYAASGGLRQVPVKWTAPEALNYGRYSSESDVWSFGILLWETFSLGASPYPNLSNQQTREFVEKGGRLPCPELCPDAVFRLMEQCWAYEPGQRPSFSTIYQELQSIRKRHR
Sequence of BDNF/NT-3 growth factors receptor (Homo sapiens) (Q16620 32-822 limits assumed): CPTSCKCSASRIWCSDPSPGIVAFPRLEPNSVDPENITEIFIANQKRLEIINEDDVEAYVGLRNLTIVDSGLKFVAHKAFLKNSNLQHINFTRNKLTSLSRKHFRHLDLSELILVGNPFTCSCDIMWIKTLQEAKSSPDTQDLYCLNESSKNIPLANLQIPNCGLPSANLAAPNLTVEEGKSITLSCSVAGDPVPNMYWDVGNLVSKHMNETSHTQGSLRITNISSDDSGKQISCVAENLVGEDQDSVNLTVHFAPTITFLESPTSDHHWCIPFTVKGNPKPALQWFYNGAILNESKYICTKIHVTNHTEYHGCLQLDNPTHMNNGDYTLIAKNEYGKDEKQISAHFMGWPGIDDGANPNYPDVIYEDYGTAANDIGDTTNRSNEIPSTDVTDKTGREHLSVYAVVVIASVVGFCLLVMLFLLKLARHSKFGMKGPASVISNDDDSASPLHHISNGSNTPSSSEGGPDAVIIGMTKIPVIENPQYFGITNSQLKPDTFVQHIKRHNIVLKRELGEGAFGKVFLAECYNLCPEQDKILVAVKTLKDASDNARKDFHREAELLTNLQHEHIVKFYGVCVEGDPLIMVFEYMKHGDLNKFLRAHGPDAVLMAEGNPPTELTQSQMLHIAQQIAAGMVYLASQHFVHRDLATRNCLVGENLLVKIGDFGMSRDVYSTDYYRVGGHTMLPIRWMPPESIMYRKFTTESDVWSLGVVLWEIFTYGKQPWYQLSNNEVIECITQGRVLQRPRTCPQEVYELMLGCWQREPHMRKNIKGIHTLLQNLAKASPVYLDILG
Sequence of Ephrin type-A receptor 4 (Homo sapiens) (P54764 whole entry): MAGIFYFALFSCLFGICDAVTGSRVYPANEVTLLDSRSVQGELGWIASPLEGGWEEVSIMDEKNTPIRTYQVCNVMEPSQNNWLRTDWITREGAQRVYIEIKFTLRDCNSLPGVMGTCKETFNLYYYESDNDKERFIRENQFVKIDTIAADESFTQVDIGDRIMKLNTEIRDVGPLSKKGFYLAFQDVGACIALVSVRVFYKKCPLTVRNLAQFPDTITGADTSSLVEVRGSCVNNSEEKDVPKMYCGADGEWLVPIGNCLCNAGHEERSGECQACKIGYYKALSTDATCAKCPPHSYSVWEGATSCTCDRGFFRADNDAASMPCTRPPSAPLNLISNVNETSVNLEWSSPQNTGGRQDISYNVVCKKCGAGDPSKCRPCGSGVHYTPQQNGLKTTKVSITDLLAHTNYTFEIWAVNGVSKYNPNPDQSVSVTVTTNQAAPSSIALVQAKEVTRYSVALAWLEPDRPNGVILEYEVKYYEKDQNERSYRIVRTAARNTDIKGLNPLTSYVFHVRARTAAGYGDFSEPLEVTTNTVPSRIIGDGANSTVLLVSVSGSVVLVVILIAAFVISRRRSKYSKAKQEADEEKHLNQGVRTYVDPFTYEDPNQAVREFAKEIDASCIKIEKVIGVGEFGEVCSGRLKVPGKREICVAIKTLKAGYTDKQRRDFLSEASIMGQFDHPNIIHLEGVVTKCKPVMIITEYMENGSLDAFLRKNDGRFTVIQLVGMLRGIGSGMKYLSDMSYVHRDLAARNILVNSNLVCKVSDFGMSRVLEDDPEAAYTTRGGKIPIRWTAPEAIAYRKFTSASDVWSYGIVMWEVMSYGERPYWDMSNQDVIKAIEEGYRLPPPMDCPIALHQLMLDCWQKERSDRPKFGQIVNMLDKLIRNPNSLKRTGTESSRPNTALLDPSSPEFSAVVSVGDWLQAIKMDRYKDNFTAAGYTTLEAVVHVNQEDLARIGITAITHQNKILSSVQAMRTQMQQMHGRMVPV

What is called inhibition is the change of the read-out against control, counted positive when it falls. As to `COc1ccccc1N1CCN(c2ncnc3[nH]nc(Br)c23)CC1`, the inhibition amounted to 27% in assay [1]; 12% in assay [2]; 7% in assay [3]; 16% in assay [4]; 1% in assay [5]; 16% in assay [6]. The inhibition is 6% in assay [7]; 8% in assay [8]; 7% in assay [9]; 10% in [10]; 3% in assay [11]; 9% in assay [12]. Moreover, the inhibition in [13] came to 26%; in assay [14], 1%; in assay [15], 9%; in [16], 11%; in assay [17] it was 11%; in assay [18], 8%. Moreover, the inhibition in assay [19] was found to be 13%.

For `O=C(NCCCNc1nc(Nc2cccc(NC(=O)N3CCCC3)c2)ncc1I)c1cccs1`, the inhibition in assay [1] came out at 34%; in [2] it was 67%; in assay [3], 10%; in assay [4], 7%; in assay [5], 25%; in [6], 37%. The inhibition in assay [7] is 58%; in [8], 14%; in assay [9], 5%; in assay [10], 10%; in assay [11], 11%; in assay [12], 49%. Further, the inhibition in assay [13] is 44%; in assay [14], 3%; in [15], 11%; in [16], 52%; in [17], 74%; in assay [18] it was 29%. Besides, the inhibition in [19] worked out at 21%.

As to `Cc1n[nH]c2ccc(-c3cncc(OC[C@@H](N)Cc4c[nH]c5ccccc45)c3)cc12`, the inhibition in assay [1] was -1%; in assay [2], 42%; in assay [3], -1%; in assay [4], 100%; in assay [5] it was 25%; in assay [6], 40%. In addition, the inhibition in [7] worked out at 76%; in assay [8] it was 57%; in [9], 35%; in assay [10], 5%; in assay [11], 5%; in assay [12], 53%. The inhibition is 5% in [13]; 36% in assay [14]; -4% in [15]; 61% in assay [16]; 12% in [17]; 36% in [18]. Besides, the inhibition in assay [19] stood at 10%.
